ChEMBL document CHEMBL1137848, “Discovery of isoxazolinone antibacterial agents. Nitrogen as a replacement for the stereogenic center found in oxazolidinone antibacterials” (2004)
Converted amounts (≈) assume the structure as drawn.

How the values were obtained:
Format in all cases: functional
[1] = tested on: Staphylococcus aureus; assay: Minimum inhibitory concentration against methicillin resistant Staphylococcus aureus (strain A27223) in absence of calf serum
Outline: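 Microbroth dilution MIC following the NCCLS method, no serum added. Mueller-Hinton broth, inoculum approximately 5·10⁵ CFU/well, incubated at 35 °C for 18 h in ambient air.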

[2] = tested on: Haemophilus influenzae; assay: Minimum inhibitory concentration against Haemophilus influenzae (strain A20191) in absence of calf serum
Outline: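 MIC by NCCLS microbroth dilution in Haemophilus test medium broth without serum. Inoculum approximately 5·10⁵ CFU/well in microtiter plates, incubated at 35 °C for 18 h in ambient air.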

[3] = tested on: Staphylococcus aureus; assay: Minimum inhibitory concentration against Staphylococcus aureus (strain A15090) in presence of 50% calf serum
Outline: (§1)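 Microbroth dilution MIC following the NCCLS method, with 50% calf serum added. Mueller-Hinton broth, inoculum approximately 5·10⁵ CFU/well, incubated at 35 °C for 18 h in ambient air.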

[4] = tested on: Enterococcus faecalis; assay: Minimum inhibitory concentration against Enterococcus faecalis (strain A20688) in absence of calf serum
Outline: (§2)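 Broth microdilution MIC per NCCLS method in Mueller-Hinton broth without serum. Final inoculum approximately 5·10⁵ CFU/well in microtiter plates, incubated 35 °C for 18 h in ambient air.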

[5] = tested on: Staphylococcus aureus; assay: Minimum inhibitory concentration against methicillin resistant Staphylococcus aureus (strain A27223) in presence of 50% calf serum; outline: as §1
[6] = tested on: Staphylococcus aureus; assay: Minimum inhibitory concentration against Staphylococcus aureus (strain A15090) in absence of calf serum; outline: as §2
[7] = tested on: Enterococcus faecalis; assay: Minimum inhibitory concentration against Enterococcus faecalis (strain A20688) in presence of 50% calf serum
Outline: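 Broth microdilution MIC per NCCLS method in Mueller-Hinton broth supplemented with 50% calf serum. Final inoculum approximately 5·10⁵ CFU/well, incubated 35 °C for 18 h in ambient air.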

COc1cccc(-c2cn(CNC(C)=O)oc2=O)c1
MIC [1]: 16 µg/mL (≈ 61 µM) | MIC [2]: > 64 µg/mL | MIC [3]: 64 µg/mL | MIC [4]: 32 µg/mL (≈ 122 µM) | MIC [5]: > 64 µg/mL | MIC [6]: 32 µg/mL (≈ 122 µM) | MIC [7]: > 64 µg/mL

CC(=O)NCn1cc(-c2ccc3c(c2)OCO3)c(=O)o1
MIC [1]: 1 µg/mL (≈ 3.62 µM) | MIC [2]: 16 µg/mL (≈ 57.9 µM) | MIC [3]: 4 µg/mL | MIC [4]: 1 µg/mL (≈ 3.62 µM) | MIC [5]: 4 µg/mL | MIC [6]: 2 µg/mL (≈ 7.24 µM) | MIC [7]: 8 µg/mL

CC(=O)NCn1cc(-c2cccc(Cl)c2)c(=O)o1
MIC [1]: 4 µg/mL (≈ 15 µM) | MIC [2]: 32 µg/mL (≈ 120 µM) | MIC [3]: > 64 µg/mL | MIC [4]: 16 µg/mL (≈ 60 µM) | MIC [5]: 16 µg/mL | MIC [6]: 8 µg/mL (≈ 30 µM) | MIC [7]: > 64 µg/mL

CC(=O)NCn1cc(-c2cc(C(F)(F)F)cc(C(F)(F)F)c2)c(=O)o1
MIC [2]: > 64 µg/mL | MIC [4]: > 128 µg/mL | MIC [6]: > 128 µg/mL

Oc1oncc1-c1ccc(-c2ccccc2)cc1
MIC [2]: > 64 µg/mL | MIC [3]: > 64 µg/mL | MIC [4]: > 128 µg/mL | MIC [6]: > 128 µg/mL | MIC [7]: > 64 µg/mL

CC(=O)NCn1cc(-c2cc(F)cc(F)c2)c(=O)o1
MIC [1]: 8 µg/mL (≈ 29.8 µM) | MIC [2]: > 64 µg/mL | MIC [4]: 32 µg/mL (≈ 119 µM) | MIC [6]: 8 µg/mL (≈ 29.8 µM)

NC(=O)Cn1cc(-c2ccccc2)c(=O)o1
MIC [2]: > 64 µg/mL | MIC [4]: > 128 µg/mL

COc1ccc(-c2cn(CNC(C)=O)oc2=O)cc1
MIC [1]: 1 µg/mL (≈ 3.81 µM) | MIC [2]: 16 µg/mL (≈ 61 µM) | MIC [3]: 4 µg/mL | MIC [4]: 2 µg/mL (≈ 7.63 µM) | MIC [5]: 4 µg/mL | MIC [6]: 2 µg/mL (≈ 7.63 µM) | MIC [7]: 8 µg/mL

CC(=O)NCn1cc(-c2ccc(-c3ccccc3)cc2)c(=O)o1
MIC [1]: 1 µg/mL (≈ 3.24 µM) | MIC [2]: 16 µg/mL (≈ 51.9 µM) | MIC [3]: > 64 µg/mL | MIC [4]: 4 µg/mL (≈ 13 µM) | MIC [5]: 64 µg/mL | MIC [6]: 4 µg/mL (≈ 13 µM) | MIC [7]: 64 µg/mL

CSc1ccc(-c2cnoc2O)cc1
MIC [2]: > 64 µg/mL | MIC [3]: > 64 µg/mL | MIC [4]: > 128 µg/mL | MIC [6]: > 128 µg/mL | MIC [7]: > 64 µg/mL

CSc1ccc(-c2cn(CNC(C)=O)oc2=O)cc1
MIC [1]: 1 µg/mL (≈ 3.59 µM) | MIC [2]: 8 µg/mL (≈ 28.7 µM) | MIC [3]: 16 µg/mL | MIC [4]: 1 µg/mL (≈ 3.59 µM) | MIC [5]: 8 µg/mL | MIC [6]: 2 µg/mL (≈ 7.19 µM) | MIC [7]: 16 µg/mL

COc1ccc(-c2cnoc2O)cc1
MIC [2]: > 64 µg/mL | MIC [3]: > 64 µg/mL | MIC [4]: > 128 µg/mL | MIC [6]: > 128 µg/mL | MIC [7]: > 64 µg/mL

CC(=O)NCn1cc(-c2ccc(F)c(F)c2)c(=O)o1
MIC [1]: > 128 µg/mL | MIC [2]: > 64 µg/mL | MIC [3]: > 64 µg/mL | MIC [4]: > 128 µg/mL | MIC [6]: 128 µg/mL (≈ 477 µM) | MIC [7]: > 64 µg/mL

CC(=O)NCn1cc(-c2ccc(Cl)cc2)c(=O)o1
MIC [1]: 4 µg/mL (≈ 15 µM) | MIC [2]: 32 µg/mL (≈ 120 µM) | MIC [4]: 8 µg/mL (≈ 30 µM) | MIC [6]: 8 µg/mL (≈ 30 µM)

CC(=O)NCn1cc(-c2ccccc2)c(=O)o1
MIC [1]: 4 µg/mL (≈ 17.2 µM) | MIC [2]: 8 µg/mL (≈ 34.4 µM) | MIC [3]: 16 µg/mL | MIC [4]: 16 µg/mL (≈ 68.9 µM) | MIC [5]: 8 µg/mL | MIC [6]: 8 µg/mL (≈ 34.4 µM) | MIC [7]: 16 µg/mL

CC(=O)NCn1cc(-c2cccc(F)c2)c(=O)o1
MIC [1]: 4 µg/mL (≈ 16 µM) | MIC [2]: > 64 µg/mL | MIC [4]: 16 µg/mL (≈ 63.9 µM) | MIC [6]: 8 µg/mL (≈ 32 µM)

CC(=O)NCn1cc(-c2ccc(F)cc2)c(=O)o1
MIC [2]: 32 µg/mL (≈ 128 µM) | MIC [3]: > 64 µg/mL | MIC [4]: > 128 µg/mL | MIC [6]: > 128 µg/mL | MIC [7]: > 64 µg/mL

CC(=O)NCn1cc(-c2ccc(Br)cc2)c(=O)o1
MIC [1]: 2 µg/mL (≈ 6.43 µM) | MIC [2]: 8 µg/mL (≈ 25.7 µM) | MIC [3]: > 64 µg/mL | MIC [4]: 8 µg/mL (≈ 25.7 µM) | MIC [6]: 4 µg/mL (≈ 12.9 µM) | MIC [7]: > 64 µg/mL

CC(=O)NCn1cc(-c2cccc(C(F)(F)F)c2)c(=O)o1
MIC [1]: 16 µg/mL (≈ 53.3 µM) | MIC [2]: > 64 µg/mL | MIC [3]: 64 µg/mL | MIC [4]: 64 µg/mL (≈ 213 µM) | MIC [5]: 64 µg/mL | MIC [6]: 32 µg/mL (≈ 107 µM) | MIC [7]: > 64 µg/mL

CC(=O)NCn1cc(-c2cccc(C)c2)c(=O)o1
MIC [1]: 4 µg/mL (≈ 16.2 µM) | MIC [2]: > 64 µg/mL | MIC [4]: 32 µg/mL (≈ 130 µM) | MIC [6]: 8 µg/mL (≈ 32.5 µM)

CC(=O)NCn1cc(-c2ccc(C(C)C)cc2)c(=O)o1
MIC [3]: 4 µg/mL | MIC [4]: 2 µg/mL (≈ 7.29 µM) | MIC [6]: 1 µg/mL (≈ 3.65 µM) | MIC [7]: 8 µg/mL

Oc1oncc1-c1ccc2c(c1)OCO2
MIC [2]: > 64 µg/mL | MIC [3]: > 64 µg/mL | MIC [4]: > 128 µg/mL | MIC [6]: > 128 µg/mL | MIC [7]: > 64 µg/mL

COc1cc(OC)cc(-c2cn(CNC(C)=O)oc2=O)c1
MIC [2]: 64 µg/mL (≈ 219 µM) | MIC [4]: > 128 µg/mL | MIC [6]: > 128 µg/mL

COc1ccc(-c2cn(CNC(C)=O)oc2=O)cc1OC
MIC [1]: 64 µg/mL (≈ 219 µM) | MIC [2]: > 64 µg/mL | MIC [3]: > 64 µg/mL | MIC [4]: > 128 µg/mL | MIC [6]: 128 µg/mL (≈ 438 µM) | MIC [7]: > 64 µg/mL

CC(=O)NC[C@H]1CN(c2ccc(N3CCOCC3)c(F)c2)C(=O)O1 [LINEZOLID]
MIC [1]: 1 µg/mL (≈ 2.96 µM) | MIC [2]: 8 µg/mL (≈ 23.7 µM) | MIC [3]: 1 µg/mL | MIC [4]: 0.5 µg/mL (≈ 1.48 µM) | MIC [5]: 1 µg/mL | MIC [6]: 1 µg/mL (≈ 2.96 µM) | MIC [7]: 0.5 µg/mL
